High-throughput results deposited in PubChem BioAssay by several laboratories.
Hsp70 activator = switches on Hsp70 transcription; HeLa Hsp70 promoter luciferase reporter, luminescence; scaled: vehicle 0, proteasome-inhibitor control 100%; activation, % at 10 µM; 200,000 compounds, 0.04% hits;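 active = activation above the mean across all tested compounds plus 3 SD, cutoff set per campaign, cut at about 5.5% in these data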;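 also: 100% = MG132 at 30 µM as the positive control and 0% = DMSO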
L major viab = inhibitors of Leishmania major promastigote growth. Leishmania major promastigotes, resazurin fluorescence viability. inhibition, % at 10 µM. 200,000 compounds, 9% hits. AID 1063; in the data active = inhibition above about 50%;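 also: promastigotes grown with compound for 44 hours at 28 °C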
HSF1 activator = increases HSF-1 driven luciferase reporter signal | activation, % at 9 µM | 300,000 compounds, 1.7% hits | NIH3T3-HGL HSF-1 luciferase reporter, MG132, 8 h; 100% = twice DMSO control signal | AID 504408;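 active = mean replicate activation of at least 50% with a set share of replicates each reaching 50%; inconclusive = only one of those two conditions met; inactive = mean below 50% and too few replicates reaching it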;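 also: 0% = median of the neutral control wells and 100% = twice that signal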
HSF1 inhib = HSF1 inhibition. AID 2098. 300,000 compounds, 0.77% hits. activity change, negative = inhibition, % at 7.5 µM (by protocol). NIH3T3-HGL HSE-luciferase, MG132-induced, luminescence 8 h; stronger effect = lower value;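 active = more than half of replicate wells show activity change below -50%, luminescence cut by over half; inconclusive = some wells, but at most half, below -50%; inactive = no replicate well below -50%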;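 also: luciferase reports HSF-1 transcriptional activity via heat shock element; 0% = median of DMSO wells and -100% = zero luminescence signal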
T cruzi repl = blocks replication of Trypanosoma cruzi; T. cruzi beta-gal in NIH3T3, luminescence, 90 h; 300,000 compounds, 1.4% hits; inhibition, % (no concentration beside the values);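 active = mean inhibition across valid replicates above about 55%, limit read from the data; inconclusive = mean below that limit but half or more replicates reach it; inactive = mean below it, under half of replicates reach it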;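 also: signal also drops with host cell toxicity which is not excluded here; 0% = plate median of DMSO wells and 100% = zero luminescence signal; higher percent means less beta-gal luminescence so fewer parasites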
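Read-out: Parasite load inhibition, % | Test system: Mouse NIH/3T3 fibroblasts infected with β-gal-expressing T. cruzi Tulahuen C4 | Amount: 5,000 cells/well | Medium: DMEM, 2% fetal bovine serum | Signal: GalScreen β-gal luminescence, detergent lysis, 60 min | Timing: 3 h attach, ≥90 h co-culture | Also added: Tulahuen C4 trypomastigotes, 5000/well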
* marks the source's active call; other numbers are inactive results; ? = inconclusive; / = not tested or not shown. This is one part of a sample in which hits are shown more often than they occur.

SMILES	Hsp70 activator	L major viab	HSF1 activator	HSF1 inhib	T cruzi repl
Cc1cc(/C=C2\SC(=O)N(C)C2=O)c(C)n1-c1ccc(O)cc1	/	/	-74	-70*	4
Cc1cc(C)cc(C(=O)NCCC(=O)N2CCC3(CC2)NCCc2[nH]cnc23)c1	/	/	25	5	-5
Cc1cc(OCC(O)CN2CCN(C)CC2)ccc1C(C)C (stereo not given)	0	90*	-10	5	26
COc1ccc(OC)c2sc(N3CCc4ccccc4C3)nc12	0	-2	128*	100	2
O=C(Nc1nc2ccc(F)cc2s1)C1=COCCO1	/	/	-9	-8	7
COc1ccc(NC(=O)C(OC)c2ccccc2)cc1Cl (stereo not given)	0	-5	8	1	-11
CN(c1ccccc1)S(=O)(=O)c1cccc(NC(=O)CN2CCc3ccccc3C2)c1	0	7	5	-4	13
S=C(NCCCN1CCOCC1)NC1CC1	0	-8	7	0	-12
C=C(C)c1cccc(C(C)(C)NC(=O)N2CCCC(C)C2)c1 (stereo not given)	0	13	-20	1	8
COc1ccc(NC(=O)C(=O)NCCC2=CCCCC2)c(OC)c1	0	55*	14	5	-4
CCOC(=O)C1(CCOc2ccccc2)CCN(CC2CC2)CC1	/	/	-12	2	-3
CCOC(=O)C1CCN(CC(O)COc2ccc(C(C)(C)C)cc2)CC1 (stereo not given)	0	92*	6	-5	0
CCOCCCNC(=O)C(c1ccccc1)N(Cc1ccc2c(c1)OCO2)C(=O)c1ccccc1O (stereo not given)	0	-1	6	2	-1
COc1ccccc1NC(=O)c1ccc2snnc2c1	0	99*	-18	2	-23
CCN(CC)CC#CCOC(c1ccccc1)c1ccccc1	0	98*	7	3	7
O=C(C1=C[C@H](c2ccc(C(F)(F)F)cc2)C[C@H](OCCCCO)O1)N1CCN(Cc2ccc3c(c2)OCO3)CC1	0	95*	-78	-70*	35
CCC(C)(C(=O)NC1CCCCC1)N(C(=O)CNC(=O)c1ccccc1)c1c(C)n(C)n(-c2ccccc2)c1=O (stereo not given)	0	-2	2	5	-10
CCN(N=O)[C@@H](Cc1ccccc1)CN(N=O)[C@@H](Cc1ccccc1)CN(C)N=O	0	1	-9	-1	-2
C/C(=N\NC(=O)c1ccc(CN2CCOCC2)cc1)c1ccc([N+](=O)[O-])cc1	0	77*	-26	-9	-4
COc1ccc(/C=C(\C#N)C(=O)OCCNC(=O)c2ccncc2)cc1	0	-4	19	-3	-23
O=C(Nc1nnc(-c2cccs2)o1)c1cccc(Oc2ccccc2)c1	0	52*	/	/	/
CCOC(=O)CC(NC(=O)Cc1ccccc1)c1ccccc1Cl (stereo not given)	0	-3	-11	1	2
Cc1ccc(-n2c(C)cc(C(=O)CSc3n[nH]c(N)n3)c2C)cc1	0	95*	-9	13	5
O=C(C1CCN(Cc2ccc(Cl)cc2)CC1)N1CCN(C(c2ccccc2)c2ccccc2)CC1	0	88*	-5	2	26
CCOC(=O)C1(CCc2ccccc2)CCN(Cc2ccc(C(=O)OC)cc2)CC1	/	/	11	-3	13
SMILES	Hsp70 activator	L major viab	HSF1 activator	HSF1 inhib	T cruzi repl
O=C(c1cccs1)N1CCN(Cc2ccccc2[N+](=O)[O-])CC1	0	76*	-24	-4	5
CC1(C)CC(=O)C2=C(C1)N(c1ccc(F)cc1)C(N)=C(C#N)C2c1cccs1 (stereo not given)	0	19	-12	-1	-7
Cc1ccc(NC(=O)C2=C(O)c3ccccc3N(C)S2(=O)=O)cc1	0	-9	13	-3	-6
O=C(Nc1cccc([N+](=O)[O-])c1)Nc1ccc2c(c1)CCC2	/	/	13	4	57*
CC(C)(C)[C@@H]1C=C(C(=O)NC2CC2)O[C@H](OCc2ccc(CO)cc2)C1	0	99*	-17	1	-15
COc1ccc(CN2CCN(C(=O)c3cccs3)CC2)c(OC)c1OC	0	95*	-4	3	/
Cc1ccc2cc(CN(CCN3CCOCC3)Cc3nnnn3Cc3ccco3)c(=O)[nH]c2c1C	0	-3	-22	-3	2
O=C(Nc1ncc(Cc2cc(Cl)ccc2Cl)s1)c1ccc([N+](=O)[O-])cc1	0	-2	21	1	57*
Cc1cccc(C2(c3cccc(C)c3)CC2C(=O)Nc2ccc([N+](=O)[O-])cc2O)c1 (stereo not given)	0	99*	18	4	5
CCOc1ccccc1NC(=O)CSc1nc(=O)n(CCCN2CCOCC2)c2c1CCCC2	/	/	1	-3	4
O=C1CC(C(=O)O)S/C(=N\NC(=O)c2ccc(F)cc2)N1 (stereo not given)	0	73*	-3	1	-15
COc1cccc(C(=O)N/N=C/C(Br)=C/c2ccccc2)c1	0	48	56*	46	-22
COc1cccc(/C=N/NC(=O)N/N=C/c2cccc(OC)c2O)c1O	/	/	-3	-4	4
CCc1ccccc1NC(=S)NC1CC2CCC(C1)N2Cc1ccco1 (stereo not given)	0	71*	6	-6	-18
CCC(C)(O)c1[nH]c2ccc(C#N)cc2c1C (stereo not given)	/	/	4	5	-10
CCOc1ccc(OCCC(=O)OCC(=O)Nc2ccc(N3CCOCC3)cc2)cc1	/	/	-4	-3	-6
COC(=O)c1ccc(C2Nc3cccc4cccc(c34)N2)cc1	0	4	28	15	67*
Cc1cc(-c2ccc(/C=N/n3cnnc3)o2)ccc1Cl	0	65*	4	-4	0
CC[n+]1c(/C=C/c2ccc(N(C)C)cc2)ccc2ccccc21	0	100*	8	3	49
Cc1cc(C)nc(NC(=S)Nc2cccc(F)c2)c1	/	/	26	14	4
[O-][n+]1c2ccccc2cc2ccccc21	/	/	-4	-2	8
COc1ccc(C(=O)/C=C/C(=O)N(CC(=O)NC2CCCCC2)Cc2ccccc2OC)c(O)c1	0	49	38	15	89*
O=C(c1ccc([N+](=O)[O-])s1)N1CCN(c2ccccc2)CC1	0	50	/	/	69*
Cc1cc2ccccn2c1C(C[N+](=O)[O-])c1ccc(N(C)C)cc1 (stereo not given)	0	89*	1	-5	33
CC(C)c1csc(CN2CCN(CCc3ccccc3)C(CCO)C2)n1 (stereo not given)	0	89*	5	-6	27
SMILES	Hsp70 activator	L major viab	HSF1 activator	HSF1 inhib	T cruzi repl
CCCOc1cc(C)c(S(=O)(=O)n2ccc(C)n2)cc1C	0	4	-11	-1	11
Cc1ccc(Cl)cc1NC(=S)N(CCCN1CCN(C)CC1)Cc1ccco1	0	21	-3	-8	22
Cc1nn(C)cc1C(C(=O)NC1CCCCC1)N(Cc1ccc(F)cc1)C(=O)c1cnccn1 (stereo not given)	0	2	-17	-6	-4
Cc1nnc(SCC(=O)Nc2ccc(Cl)cn2)s1	0	57*	1	-3	-1
O=C(CCC1CCCN(C(=O)c2cccc(F)c2)C1)N1CCN(c2ccccn2)CC1 (stereo not given)	/	/	5	-6	25
CCCNc1nc(C)c(C(C)=O)cc1C#N	0	-3	11	-10	-10
